Screens from PubChem.
Rows were chosen to be rich in hits. Some 1.6% of all compounds tested hit in one or more screens of this group.
SR-BI uptake up: activators of SR-BI mediated HDL lipid uptake; AID 504775; actives 0.096% (n = 320,000); CHO ldlA[mSR-BI] cells, DiI-HDL uptake fluorescence, 3 h; 100 = double the neutral-control signal; activation, % at 12.5 µM;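 active means mean replicate activation of at least 60% and every replicate at or above 60%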
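material = CHO ldlA[mSR-BI] cells | medium = Ham's F12 with 0.5% BSA, HEPES 25 mM, pH 7.4 | reagent = fluorescent DiI-HDL, 10 µg/mL final | compound dosing = single-point compound dose | incubation = 3 h, 37 °C | measured by = bottom-read fluorescence, 550/595 nm | measure = HDL uptake via cellular fluorescence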
SR-BI DiI inh: blocks mouse SR-BI lipid uptake from DiI-HDL; Q61009; ldlA[mSR-BI] CHO cells, DiI-HDL uptake fluorescence, 3 h; inhibition, % at 12.5 µM; actives 0.96% (n = 320,000); AID 488896;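 active means mean replicate inhibition of at least 70% and a set share of replicates each scoring 70 or more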
Target sequence (Q61009 whole entry, looked up): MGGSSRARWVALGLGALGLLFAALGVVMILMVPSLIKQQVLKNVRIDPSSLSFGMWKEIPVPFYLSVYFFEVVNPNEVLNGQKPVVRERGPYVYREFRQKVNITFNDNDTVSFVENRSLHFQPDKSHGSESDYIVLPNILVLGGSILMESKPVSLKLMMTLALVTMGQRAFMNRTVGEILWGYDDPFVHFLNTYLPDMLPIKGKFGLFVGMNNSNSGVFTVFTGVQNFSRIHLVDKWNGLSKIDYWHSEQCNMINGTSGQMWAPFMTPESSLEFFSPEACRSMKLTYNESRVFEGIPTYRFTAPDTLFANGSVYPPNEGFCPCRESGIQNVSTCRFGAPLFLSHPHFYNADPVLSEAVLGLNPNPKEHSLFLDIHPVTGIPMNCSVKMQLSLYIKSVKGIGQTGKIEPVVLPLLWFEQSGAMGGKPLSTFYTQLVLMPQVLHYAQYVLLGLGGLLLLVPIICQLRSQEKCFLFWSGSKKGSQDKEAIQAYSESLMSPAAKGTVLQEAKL
Vif imaging: inhibitors of HIV Vif; HEK293T cells, Vif self-association by quenched fluorescence, imaging, 24 h; inhibition, % at 7.49 µM; actives 0.35% (n = 340,000); in the data active means inhibition above about 50%, passing the limit was not always enough
H9c2 TAG inh: reduces triacylglycerol accumulation in H9c2 cells. AID 651582. actives 0.66% (n = 230,000). inhibition, % at 12.5 µM. Nile Red lipid (TAG) fluorescence; cells loaded with 200 µM oleic acid;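 active means pattern-corrected inhibition of lipid staining of at least 50% with the nuclear-stain viability signal not falling by more than 50%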
A1 inh: inhibitors of the anti-apoptotic protein A1, read as caspase activation | MEF A1-2A-BIM cells, Caspase-Glo 3/7 luminescence, 3 h; percent of clofoctol response, vehicle zero | caspase activation, % (test concentration not listed) | actives 0.066% (n = 330,000) | AID 2462;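 active means over half of replicate activation scores above 10%, or exactly half above 10 with the replicate mean above 10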
TAG conf: confirmation of triacylglycerol accumulation inhibitors; shares compounds with H9c2 TAG inh; H9c2 lipid accumulation, Nile Red fluorescence; cells loaded with 200 µM oleic acid; inhibition, % at 12.5 µM; actives 71% (n = 990); AID 651629;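 active means mean inhibition across replicates of 40% or more; inactive means mean inhibition below 40%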
Each line names hits and unclear results; the compound was inactive in the other large screens (follow-up assays come after a bar, where shown).

COc1ccc(Cc2n[nH]c(=S)o2)cc1	H9c2 TAG inh 55.5 | TAG conf inactive
CC(C(=O)Nc1ccc2c(c1)OCO2)N1CCC(N2CCCCC2)CC1 (configuration not stated)	none
CC(C)N1CCc2c(sc(NC(=O)c3ccc4ccccc4c3)c2C(N)=O)C1	none
NC(c1csc(Nc2ccc(C(=O)c3ccccc3)cc2)n1)C1CCCCC1 (configuration not stated)	Vif imaging 64.5, H9c2 TAG inh 56.8 (no result: SR-BI uptake up, SR-BI DiI inh, A1 inh) | TAG conf inactive
Cc1nc(CC(=O)N/N=C/c2ccc(OCC(=O)O)cc2)cs1	none
Cc1ccc2nc(NC(=O)c3ccccc3F)sc2c1	none
COc1ccc(C(=O)Nc2ccc(-c3nnn(CC(=O)NCc4ccco4)n3)cc2)cc1	H9c2 TAG inh 52.8 (no result: SR-BI uptake up, SR-BI DiI inh) | TAG conf inactive
O=C1c2ccccc2C(=O)C1c1ccc(Br)cc1	none (no result: H9c2 TAG inh)
O=S(=O)(NCCN1CCCC1)c1ccc(Cl)cc1	none (no result: H9c2 TAG inh)
CCCCNc1c(-c2ccc(-c3ccc(C(C)=O)cc3)c(OC)c2)nc2cc(C)ccn12	SR-BI DiI inh 72.2, H9c2 TAG inh 58.0 | TAG conf 41.2
COc1cc(CCCN2CCNC[C@@H]2c2ccccc2)cc(OC)c1OC	H9c2 TAG inh 85.5 | TAG conf inactive
Cc1ccc(Cl)cc1NC(=S)N/N=C/c1cccc2ccccc12	H9c2 TAG inh 68.6 | TAG conf 85.2
CC(=O)Nc1ccc2c(c1)-c1ccc(F)cc1C2	none (no result: A1 inh)
Cc1cc(NC(=O)CSc2nc(-c3ccco3)cc(C(F)(F)F)n2)no1	H9c2 TAG inh 65.7 | TAG conf 57.8
CN(c1ccccc1)S(=O)(=O)c1ccc(Cl)c(C(=O)NCC(c2ccco2)N2CCCC2)c1 (configuration not stated)	none
CCC1=Nc2cc(C(=O)NCCN3CCOCC3)ccc2Sc2ccc(C)cc21	none (no result: H9c2 TAG inh)
Cn1nnnc1Sc1ncnc2scc(-c3cccc(S(C)(=O)=O)c3)c12	H9c2 TAG inh 59.8 | TAG conf 56.8
COc1ccc(NC(=O)Cn2c(=O)n(-c3ccc(CC(=O)NCc4ccco4)cc3)c(=O)c3ccccc32)cc1	H9c2 TAG inh 65.3 | TAG conf 53.8
CCC(C)(C)NC(=O)Cc1ccc(Cl)cc1	none (no result: H9c2 TAG inh)
O=C(N/N=C/c1ccccc1F)c1cccc2ccccc12	none (no result: H9c2 TAG inh)
Cn1c(N)c(C(=O)COC(=O)c2ccc([N+](=O)[O-])o2)c(=O)n(C)c1=O	H9c2 TAG inh 87.8 | TAG conf 100.6
CC(C)(CO)NCc1cc(Br)ccc1OCc1ccccc1	none (no result: H9c2 TAG inh)
Oc1c(N=Nc2ccc(F)cc2)ccc2ccccc12	none (no result: H9c2 TAG inh)
C=CCNc1ncnc2c1ncn2[C@H]1CN(C2CCCC2)C[C@@H](CO)O1	none (no result: SR-BI uptake up, SR-BI DiI inh, A1 inh)
CCOC(=O)c1ccc(S(=O)(=O)N2CCN(CCc3ccncc3)CC2)cc1	none
COc1cc(C(=O)N2CCN(c3cc(Cl)ccc3Cl)CC2)cc(OC)c1OC	H9c2 TAG inh 54.3 | TAG conf 64.8
Cc1nnc(SCC(=O)NC23CC4CC(CC(C4)C2)C3)s1	none
Cc1[nH]c2ccccc2c1/C=N/Nc1nc(Nc2ccc(F)cc2)nc(N2CCOCC2)n1	H9c2 TAG inh 75.7 | TAG conf 85.8
Cc1ccc(C)c(Oc2cc(NN3CCCCC3)c([N+](=O)[O-])cc2[N+](=O)[O-])c1	none
O=C(CCC(=O)N(CC(=O)NC1CCCC1)Cc1cccs1)Nc1nccs1	none
COCCn1c(SC(C)C(=O)Nc2ccc(Cl)cn2)nnc1-c1ccncc1 (configuration not stated)	none
CCC1=Nc2cc(C(=O)NCCCOC)ccc2Sc2ccccc21	H9c2 TAG inh 61.0 | TAG conf 44.6
O=C(Nc1ccc2c(c1)OCCO2)C(=O)NC1CC1	none (no result: H9c2 TAG inh)
O=C(CCl)N(CCCNC(=O)C(F)(F)F)c1ccc([N+](=O)[O-])cc1	H9c2 TAG inh 67.9 | TAG conf 55.9
Cc1ncc(CO)c(/C=N/NC(=O)c2ccc(O)cc2)c1O	none (no result: H9c2 TAG inh)
Cc1ccc(CNC(=O)c2ccc(N3CCC4(CC3)CC(c3ccccc3)=NO4)c(NC(=O)c3ccc(Cl)c([N+](=O)[O-])c3)c2)cc1	H9c2 TAG inh 51.1 | TAG conf inactive
COc1cc2ccccc2cc1C(=O)N/N=C/c1cccs1	H9c2 TAG inh 54.9 (no result: SR-BI uptake up, SR-BI DiI inh, A1 inh) | TAG conf 64.2
COc1ccc(C[C@H]2CN3C(=NC[C@@H]3Cc3ccc(O)cc3)N2CCNC(=O)c2ccc(C)c(Br)c2)cc1	H9c2 TAG inh 61.8 | TAG conf 49.4
Cc1cccc(NC(=O)C(C)Sc2nc3ccccc3c(=O)n2CCCN2CCOCC2)c1 (configuration not stated)	H9c2 TAG inh 52.9 | TAG conf 56.9
CN(C)c1nc(N)nc(CSc2nnnn2-c2ccc(F)cc2)n1	none (no result: H9c2 TAG inh)
Cc1ncc(COCc2ccccc2)c(CO)c1OCc1ccccc1	none (no result: A1 inh)
Cc1ccc(F)c(Oc2cc(NN3CCCCC3)c([N+](=O)[O-])cc2[N+](=O)[O-])c1	H9c2 TAG inh 50.5 | TAG conf inactive
CC(C)(C)OC(=O)NCCCCCNC(=O)c1[nH]cnc1C(=O)N[C@@H](Cc1ccccc1)C(=O)OC(C)(C)C	none (no result: Vif imaging)
COc1cc(-c2noc(C)c2C#Cc2ccc(N)cc2)cc(OC)c1OC	H9c2 TAG inh 56.9 | TAG conf 46.5
C=CCn1c(=O)/c(=C/c2ccsc2)s/c1=C(\C#N)C(=O)NCCN1CCOCC1	none (no result: A1 inh)
CC(C)c1ccc(NC(=O)Nc2nc(C(N)C3CCCCC3)cs2)cc1 (configuration not stated)	H9c2 TAG inh 129.7 (no result: SR-BI uptake up, SR-BI DiI inh, A1 inh) | TAG conf 132.7
CC1(C)CC(=O)C2=C(C1)NC(SCC(=O)Nc1ccccc1)=C(C#N)C21CCCCC1	H9c2 TAG inh 58.5 | TAG conf inactive
O=C(NN=Cc1ccc(OC(F)F)cc1)c1ccc(NS(=O)(=O)c2cccs2)cc1	none
O=C(N/N=C/c1ccc(Cl)cc1)c1n[nH]c2c1CCCC2	H9c2 TAG inh 58.8 | TAG conf inactive
CCOc1ccc2nc(NC(=O)CN3CCN(C)CC3)sc2c1	H9c2 TAG inh 67.6 | TAG conf inactive
Cc1ccccc1-c1nc(CS(=O)CC(=O)NC2CCCC2)c(C)o1 (configuration not stated)	none (no result: H9c2 TAG inh)
O=C(NC1CCCCC1)C(c1ccccc1)N(C(=O)c1csnn1)C1CCCC1 (configuration not stated)	none (no result: H9c2 TAG inh)
